# In PubChem BioAssay:
# Activity calls are given as the source filed them.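 How the source made its calls, unless noted: active means inhibition at or above 50% at 10 µM; inactive means inhibition below 50%.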
# How the values were obtained:
# [1] = inhibitors of TNFa-induced NFkB p65 translocation, primary screen, imaging, HUVEC, MLSMR starter and 10KST1 sets (AID 438;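 active means inhibition above 20% together with a positive visual image hit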;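 further: compound added about 3h40 before a 20 min TNFalpha stimulation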;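 on inhibition: signal is the nuclear over cytoplasmic p65 intensity ratio per well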); conditions: HUVEC TNFa-induced p65 nuclear translocation; cell count: measured here: nuclei count (cytotoxicity indicator), at 2.08 µM; inhibition: at 2 µM, stronger effect = higher value, 0% TNFa-plus-vehicle, 100% no-TNFa wells
# [2] = reduction of polyQ htt aggregates in cells – imaging, exon1htt(103Q)mCFP cells, high-content imaging, primary screen (AID 483;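 active means visual image review flags a hit and inhibition of aggregation exceeds 20%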;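 further: compound exposure lasted 3 days before fixation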;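 on nuclei count: percent of the per-plate median nuclei count of sample wells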); conditions: exon1htt(103Q)mCFP cell line, aggregate imaging, at 2 µM; inhibition of aggregation: stronger effect = higher value; nuclei count: measured here: cell count, toxicity
# [3] = endothelial E-selectin expression blockers – imaging, HUVEC, immunofluorescence, MLSMR starter and 10KST1 sets, primary screen (AID 487;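 active means visually confirmed hit in the image check and inhibition above 20%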;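 on inhibition: signal is fraction of cell area covered by stained E-selectin grains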;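 on nuclei count: 100% = median nuclei count of all wells on the same plate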); conditions: HUVEC TNFalpha-induced E-selectin immunofluorescence imaging, at 2 µM; inhibition: stronger effect = higher value; nuclei count: measured here: cell number, toxicity
# [4] = target: Voltage-gated potassium channel subunit beta-2 (Rattus norvegicus) (UniProt P62483); experiment: inhibitors of rat Kvbeta2 reductase activity – biochemical, NADPH fluorescence, primary screen (AID 622;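 active means fluorescence slope higher than the sample average by over 3 SD, cut at about -0.22 in these data, passing the limit was not always enough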;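 further: slope of raw intensity against log time taken from 70 to 1610 s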); conditions: recombinant KvBeta, 4-cyanobenzaldehyde reduction, at 10 µM, stronger effect = higher value
# [5] = target: Voltage-gated potassium channel subunit beta-2 (Rattus norvegicus) (UniProt P62483); experiment: enhancers of rat Kvbeta2 NADPH turnover – biochemical, NADPH fluorescence, primary screen (AID 623;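 active means NADPH fluorescence slope more negative than the mean of all samples by about 3 SD, 99.7% confidence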;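 further: fluorescence intensity change per second fitted from 20 to 320 s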); conditions: Recombinant KvBeta, NADPH fluorescence decrease slope, 10 min; at 10 µM; stronger effect = lower value
# [6] = target: Muscarinic acetylcholine receptor M4 (Homo sapiens) (UniProt P08173); experiment: M4-linked GIRK flux change, two-sided – cell-based, HEK293 M4/GIRK, thallium flux, BTC-AM, M4 allosteric agonist project, primary screen (AID 625;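 active means fluorescence slope after compound addition differing from the mean of all tested samples at 99.7% confidence, mostly higher but some lower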;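 further: thallium influx through GIRK channels coupled to M4 in HEK293 cells with BTC-AM dye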); conditions: at 10 µM, actives lie on both sides
# How it was run: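 Material: HEK293 cells with M4 receptor and GIRK channels; Times: cells overnight at 37 °C, BTC-AM loading 1 h, reads 2 min total; Technique: kinetic BTC-AM fluorescence sampled at 1 Hz, 10 s pre-addition baseline; Read-out basis: slope over 15–24 s of trace normalized to starting intensity; Controls: carbachol positive, DMSO negative.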
# [7] = blockers of RIG-like receptor reporter activation – cell-based, Sendai virus stimulus, luciferase, 10K MLSCN set, TLR/RLR signaling modifier project, primary screen (AID 602276); conditions: HEK293 RL24 IRF3 luciferase reporter, at 10 µM, stronger effect = higher value;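 further: firefly luciferase from ISG56 promoter only with Renilla not read in this screen; 0% = Sendai virus plus DMSO and 100% = medium plus DMSO without virus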
# [8] = TLR3 IRF3 reporter activation blockers – cell-based, poly I:C stimulus, luciferase, 10K MLSCN set, primary screen (AID 602277;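 active means inhibition of the reporter signal at or above 50%; inactive means inhibition below 50%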); conditions: HEK293-TLR3 RL24 IRF3 luciferase reporter, at 10 µM, stronger effect = higher value
# Chain of Voltage-gated potassium channel subunit beta-2 (Rattus norvegicus) (P62483 whole entry, looked up): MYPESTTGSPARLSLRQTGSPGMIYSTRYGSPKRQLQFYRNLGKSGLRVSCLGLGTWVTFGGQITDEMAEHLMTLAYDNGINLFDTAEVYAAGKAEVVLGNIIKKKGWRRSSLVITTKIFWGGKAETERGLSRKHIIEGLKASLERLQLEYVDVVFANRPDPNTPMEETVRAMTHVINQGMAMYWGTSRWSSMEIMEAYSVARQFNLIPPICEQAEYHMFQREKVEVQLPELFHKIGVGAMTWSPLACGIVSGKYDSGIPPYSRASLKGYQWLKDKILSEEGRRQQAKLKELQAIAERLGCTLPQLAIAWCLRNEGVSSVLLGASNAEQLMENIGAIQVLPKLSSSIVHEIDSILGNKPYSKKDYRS
# Chain of Muscarinic acetylcholine receptor M4 (Homo sapiens) (P08173 whole entry, looked up): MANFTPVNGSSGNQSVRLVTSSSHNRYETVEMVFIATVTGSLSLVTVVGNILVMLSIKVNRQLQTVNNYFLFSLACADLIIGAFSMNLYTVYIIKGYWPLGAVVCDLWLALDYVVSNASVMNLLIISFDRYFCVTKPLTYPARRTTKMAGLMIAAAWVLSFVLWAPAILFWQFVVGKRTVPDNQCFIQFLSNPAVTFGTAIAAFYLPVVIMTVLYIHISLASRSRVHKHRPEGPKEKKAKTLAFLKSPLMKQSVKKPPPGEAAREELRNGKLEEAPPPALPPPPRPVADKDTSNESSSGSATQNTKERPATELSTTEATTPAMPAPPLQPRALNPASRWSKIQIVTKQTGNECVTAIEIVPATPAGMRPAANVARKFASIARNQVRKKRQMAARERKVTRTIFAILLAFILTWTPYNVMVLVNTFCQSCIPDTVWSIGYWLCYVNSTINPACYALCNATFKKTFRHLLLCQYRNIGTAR
SMILES,cell count [1],inhibition [1],inhibition of aggregation [2],nuclei count [2] [%],inhibition [3],nuclei count [3] [%],fluorescence slope [4],NADPH fluorescence slope [5],fluorescence slope [6],inhibition [7],inhibition [8]
CCN(CC)S(=O)(=O)c1ccc(C(=O)Oc2ccc3c(c2)OCO3)cc1,603,-8.9% (inactive),-5% (inactive),108,-19.8% (inactive),110,-0.477 (inactive),1.4e-07 (inactive),0.00717 (inactive),1.83% (inactive),9.42% (inactive)
CN(C)c1cccc(N=C2C=C(N3CCOCC3)CC(C)(C)C2)c1,473,2.4% (inactive),8.4% (inactive),86.3,-54.6% (inactive),116,-0.55 (inactive),-1.9e-05 (inactive),0.00498 (inactive),-0.858% (inactive),16.5% (inactive)
CC(C)(C)c1ccccc1NC(=O)c1cccnc1,224,-5.6% (inactive),28.5% (inactive),91.8,-81.8% (inactive),89.7,-0.533 (inactive),-2.2e-05 (inactive),0.00439 (inactive),15.7% (inactive),19.9% (inactive)
CCn1cc(C(=O)N2CCCC2)c(=O)c2cc(S(=O)(=O)N3CCOCC3)ccc21,542,-1% (inactive),-13.1% (inactive),100,14.8% (inactive),113,-0.427 (inactive),-7.4e-05 (inactive),0.00706 (inactive),1.49% (inactive),12.8% (inactive)
O=C(NCc1ccc(Cl)cc1)c1ccc(COCC(F)(F)F)o1,702,-3.9% (inactive),-3.7% (inactive),91.3,-28.9% (inactive),101,-0.421 (inactive),-0.00041 (inactive),0.00521 (inactive),-1.43% (inactive),-15.5% (inactive)
CCCCc1ccc(NC(=O)c2c(C)noc2C)cc1,451,-2.5% (inactive),0.1% (inactive),109,47.3% (inactive),95.2,-0.563 (inactive),-0.000106 (inactive),0.00365 (inactive),-8.01% (inactive),-38.5% (inactive)
CC(=O)Nc1nc(C)c(-c2csc(Nc3ccc(O)cc3)n2)s1,547,1.5% (inactive),33.1% (inactive),99.7,-154% (inactive),164,-0.556 (inactive),-2.7e-05 (inactive),0.00314 (inactive),20.1% (inactive),9.01% (inactive)
CCC(=O)N(Cc1cc2c(C)ccc(C)c2[nH]c1=O)C1CCCCC1,689,-5.6% (inactive),1.1% (inactive),93.2,-36.3% (inactive),100,-0.474 (inactive),-3.7e-05 (inactive),0.00636 (inactive),13.6% (inactive),25.2% (inactive)
CC(=O)C1=C(O)C(=O)N(Cc2ccco2)C1c1ccc2c(c1)OCO2 (stereo not drawn),403,10.9% (inactive),1.6% (inactive),104,7.1% (inactive),116,-0.513 (inactive),-2.5e-05 (inactive),0.00429 (inactive),0.0775% (inactive),11.9% (inactive)
Cc1cc(NC(=O)CSc2ccc(Cl)cc2)no1,368,0.2% (inactive),12.7% (inactive),94.2,-83.4% (inactive),102,-0.548 (inactive),-0.000128 (inactive),0.00359 (inactive),-7.02% (inactive),-14.7% (inactive)
O=c1cc(-c2ccc(Cl)cc2)[nH][nH]1,523,-2.4% (inactive),10.1% (inactive),104,54.7% (inactive),47.1,-0.27 (inactive),-4.3e-05 (inactive),0.00862 (inactive),15.8% (inactive),-16.8% (inactive)
Cn1c(NCc2cccc(Br)c2)nc2ccccc21,337,-4.7% (inactive),3% (inactive),103,-6.9% (inactive),139,-0.528 (inactive),-2.6e-05 (inactive),0.00491 (inactive),8.28% (inactive),14.2% (inactive)
CCOC(=O)N1CCN(CC(=O)Nc2c(C(=O)OC)[nH]c3cccc(Cl)c23)CC1,556,-15.5% (inactive),-5.4% (inactive),96.1,-23.3% (inactive),94,-0.214 (inactive),-2.3e-05 (inactive),0.00534 (inactive),20% (inactive),-2.65% (inactive)
COc1cccc(C(=O)Nc2cccc(C(=O)N3CCOCC3)c2)c1,354,1.6% (inactive),0.9% (inactive),76,-121% (inactive),95,-0.564 (inactive),-3.3e-05 (inactive),0.00825 (inactive),3.67% (inactive),1.87% (inactive)
CC1=CC=CC2=NC(=O)CC(C)(C(=O)N(CC(=O)NC(C)C)C3CCCC3)N12 (stereo not drawn),668,-4.9% (inactive),-31.9% (inactive),107,71.9% (active),102,-0.405 (inactive),6.3e-05 (inactive),0.00619 (inactive),4.96% (inactive),6.2% (inactive)
Cc1ccc(-c2cc(C(F)(F)F)n3ncc(C(=O)O)c3n2)cc1,412,3.1% (inactive),-8.3% (inactive),109,-26.7% (inactive),110,-0.524 (inactive),-3.4e-05 (inactive),0.00395 (inactive),19.6% (inactive),21.8% (inactive)
CCOc1ncccc1C(=O)Nc1ccc2c(C)cc(=O)oc2c1,585,5.8% (inactive),10% (inactive),92.5,-26.9% (inactive),96.9,-0.535 (inactive),-3.1e-05 (inactive),0.00712 (inactive),10.1% (inactive),4.34% (inactive)
O=C(CNS(=O)(=O)c1ccc(Br)s1)N1CCCC1,367,3.7% (inactive),-1% (inactive),93.3,-164% (inactive),101,-0.636 (inactive),-9.6e-06 (inactive),0.00369 (inactive),21.1% (inactive),25.7% (inactive)
O=C(CSC1=NC(=O)C(Cc2ccccc2)C(=O)N1)NC1CCCCC1 (stereo not drawn),605,-9.8% (inactive),-13.9% (inactive),104,-11.4% (inactive),108,-0.558 (inactive),-6.8e-05 (inactive),0.0034 (inactive),-10.2% (inactive),-11.1% (inactive)
Cc1ccc(Nc2nnns2)cc1C,758,5% (inactive),-5% (inactive),105,-52.7% (inactive),116,-0.58 (inactive),1.4e-05 (inactive),0.00717 (inactive),6.92% (inactive),7.21% (inactive)
C=CCn1c(=O)[nH]c2cc(C(=O)N3CCN(c4cc(C)ccc4C)CC3)ccc2c1=O,481,-28.5% (inactive),-1.6% (inactive),109,-67.4% (inactive),127,-0.245 (inactive),-2.6e-05 (inactive),0.00726 (inactive),14.1% (inactive),-2.95% (inactive)
COc1ccc(C(=O)N(Cc2ccco2)C(C(=O)NC2CCCC2)c2ccc(O)cc2)cc1OC (stereo not drawn),653,-2.4% (inactive),-3.3% (inactive),104,14.6% (inactive),103,-0.54 (inactive),-4.9e-05 (inactive),0.00452 (inactive),10.7% (inactive),12.6% (inactive)
CCc1nnc(NC(=O)CSc2nnc(Cc3ccccc3)n2-c2ccc(OC)cc2)s1,680,-13.4% (inactive),0.3% (inactive),102,52.3% (inactive),105,-0.45 (inactive),-5.9e-05 (inactive),0.00454 (inactive),10.9% (inactive),12% (inactive)
CCOC(=O)c1[nH]c2ccc(F)cc2c1NC(=O)C(C)N1CCc2cc(OC)c(OC)cc2C1 (stereo not drawn),436,0.5% (inactive),15.1% (inactive),76.9,42.5% (inactive),96,-0.574 (inactive),-3.4e-05 (inactive),0.00265 (inactive),-0.796% (inactive),35.3% (inactive)
COC(=O)C1=C(C)NC(=O)C1(NC(=O)c1cccnc1)C(F)(F)F (stereo not drawn),609,-3.9% (inactive),-6.9% (inactive),87.8,-68.7% (inactive),103,-0.565 (inactive),-2.9e-05 (inactive),0.00444 (inactive),-31.4% (inactive),56.2% (active)
CCCn1c(SCC(=O)Nc2nnc(-c3ccccc3)s2)nnc1-c1ccccn1,591,-5.1% (inactive),14.9% (inactive),45.4,7% (inactive),105,-0.376 (inactive),1.2e-05 (inactive),0.00563 (inactive),-15.8% (inactive),-30% (inactive)
CC(NC(=O)c1ccccc1NC(=O)c1ccco1)C(=O)O (stereo not drawn),438,0.9% (inactive),-9.6% (inactive),100,-67.5% (inactive),121,-0.551 (inactive),-5.5e-05 (inactive),0.006 (inactive),23.6% (inactive),20% (inactive)
O=C(CN1CCOCC1)N1CCN(C(=O)CN2CCOCC2)CC1,557,-51% (inactive),-14% (inactive),120,-63.9% (inactive),120,-0.468 (inactive),9.6e-05 (inactive),0.00604 (inactive),12.4% (inactive),17.7% (inactive)
